Results published in ChEMBL document CHEMBL3425425, “6-Substituted sulfocoumarins are selective carbonic anhdydrase IX and XII inhibitors with significant cytotoxicity against colorectal cancer cells” (J Med Chem, 2015).
Calls of active or inactive are those of the source. No cut-off for these calls is given here.

Legend:
Carbonic anhydrase 2 = Carbonic anhydrase 2 (Homo sapiens, UniProt P00918); assay: Inhibition of human recombinant carbonic anhdydrase-2 expressed in Escherichia coli pre-incubated for 6 hrs by stopped-flow CO2 hydration assay
HT-29 [1] = assay: Cytotoxicity against human HT-29 cells assessed as reduction in cell viability at 30 to 300 uM incubated for 16 to 72 hrs under normoxic conditions by MTT assay; type: functional, cell-based
Summary of the method: (§1)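 HT-29 cells were grown in high-glucose DMEM with 20% FBS at 37 °C and plated at 1 × 10^4/well. After 24 h they were exposed to 0, 30, 100 or 300 μM for 16, 48 or 72 h in normoxia (20% O2, air, 5% CO2). Washed cells got 1 mg/mL MTT for 30 min at 37 °C, formazan was dissolved in DMSO and A550 read. Untreated set at 100%. Quadruplicates, ≥3 cell batches; mean ± SEM.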

Carbonic anhydrase 9 = Carbonic anhydrase 9 (Homo sapiens, UniProt Q16790); assay: Inhibition of human recombinant carbonic anhdydrase-9 expressed in Escherichia coli pre-incubated for 6 hrs by stopped-flow CO2 hydration assay
Carbonic anhydrase 1 = Carbonic anhydrase 1 (Homo sapiens, UniProt P00915); assay: Inhibition of human recombinant carbonic anhdydrase-1 expressed in Escherichia coli pre-incubated for 6 hrs by stopped-flow CO2 hydration assay
HT-29 [2] = assay: Cytotoxicity against human HT-29 cells assessed as reduction in cell viability at 30 to 300 uM incubated for 16 to 72 hrs under hypoxic conditions by MTT assay; type: functional, cell-based
Summary of the method: (§2)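 Cells were kept in high-glucose DMEM with 20% FBS at 37 °C, seeded at 1 × 10^4/well and treated 24 h later at 0–300 μM (0, 30, 100, 300) for 16, 48 or 72 h. Incubation was in a hypoxic chamber (0.1% O2, 5% CO2, residual N2). Viability was measured by MTT (1 mg/mL, 30 min, 37 °C), with DMSO-solubilized formazan read at 550 nm and expressed against untreated control = 100%. Mean ± SEM of three experiments.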

HT-29 [3] = assay: Cytotoxicity against human HT-29 cells assessed as reduction in cell viability at 100 uM incubated for 72 hrs under hypoxic conditions by MTT assay; type: functional, cell-based; summary of the method: as §2
HT-29 [4] = assay: Cytotoxicity against human HT-29 cells assessed as reduction in cell viability at 100 uM incubated for 72 hrs under normoxic conditions by MTT assay; type: functional, cell-based; summary of the method: as §1
HT-29 [5] = assay: Cytotoxicity against human HT-29 cells assessed as cell viability at 100 uM incubated for 48 hrs under normoxic conditions by MTT assay; type: functional; conditions: HT-29, 48 h, read-out: Activity; summary of the method: as §1
HT-29 [6] = assay: Cytotoxicity against human HT-29 cells assessed as cell viability at 100 uM incubated for 72 hrs under normoxic conditions by MTT assay; type: functional; conditions: HT-29, 72 h, read-out: Activity; summary of the method: as §1
HT-29 [7] = assay: Cytotoxicity against human HT-29 cells assessed as cell viability at 100 uM incubated for 72 hrs under hypoxic conditions by MTT assay; type: functional; conditions: HT-29, 72 h, read-out: Activity; summary of the method: as §2
HT-29 [8] = assay: Cytotoxicity against human HT-29 cells assessed as cell viability at 100 uM incubated for 16 hrs under normoxic conditions by MTT assay; type: functional; conditions: HT-29, 16 h, read-out: Activity; summary of the method: as §1
HT-29 [9] = assay: Cytotoxicity against human HT-29 cells assessed as reduction in cell viability at 300 uM incubated for 16 to 72 hrs under normoxic conditions by MTT assay; type: functional, cell-based; summary of the method: as §1
HT-29 [10] = assay: Cytotoxicity against human HT-29 cells assessed as cell viability at 30 uM incubated for 72 hrs under normoxic conditions by MTT assay; type: functional; conditions: HT-29, 72 h, read-out: Activity; summary of the method: as §1
HT-29 [11] = assay: Cytotoxicity against human HT-29 cells assessed as reduction in cell viability at 30 uM incubated for 16 hrs under normoxic conditions by MTT assay; type: functional, cell-based; summary of the method: as §1

Carbonic anhydrase 1, sequence (P00915 whole entry): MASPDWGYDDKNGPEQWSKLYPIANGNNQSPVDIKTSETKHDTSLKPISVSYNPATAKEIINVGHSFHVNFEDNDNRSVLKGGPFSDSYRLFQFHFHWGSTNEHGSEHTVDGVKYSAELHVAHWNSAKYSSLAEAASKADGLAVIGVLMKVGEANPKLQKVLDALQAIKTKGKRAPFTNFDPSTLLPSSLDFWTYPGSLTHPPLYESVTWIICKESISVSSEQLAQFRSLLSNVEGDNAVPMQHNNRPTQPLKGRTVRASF

| Ki (Carbonic anhydrase 2) | Ki (Carbonic anhydrase 9) | Ki (Carbonic anhydrase 1) | SMILES | other results |
| --- | --- | --- | --- | --- |
| > 10 µM | 0.0096 µM | > 10 µM | C[N+](C)(C)c1ccc2c(c1)C=CS(=O)(=O)O2 | Activity (HT-29 [1]): inactive; Activity (HT-29 [2]): inactive |
| > 10 µM | 0.0105 µM | > 10 µM | O=C(Nc1ccc2c(c1)C=CS(=O)(=O)O2)c1cccnc1 |  |
| > 10 µM | 0.0421 µM | > 10 µM | COc1ccc2c(c1)C=CS(=O)(=O)O2 |  |
| > 10 µM | 0.0077 µM | > 10 µM | O=C(Nc1ccc2c(c1)C=CS(=O)(=O)O2)c1ccncc1 | Activity (HT-29 [1]): inactive; Activity (HT-29 [2]): inactive |
| > 10 µM | 0.0172 µM | > 10 µM | CC(=O)Nc1ccc2c(c1)C=CS(=O)(=O)O2 |  |
| > 10 µM | 0.0813 µM | > 10 µM | O=C(Cc1ccccc1)Nc1ccc2c(c1)C=CS(=O)(=O)O2 |  |
| > 10 µM | 0.009 µM | > 10 µM | Cc1ccc(C(=O)Nc2ccc3c(c2)C=CS(=O)(=O)O3)cc1 |  |
| > 10 µM | 0.0338 µM | > 10 µM | N#Cc1ccc2c(c1)C=CS(=O)(=O)O2 |  |
| > 10 µM | 0.0091 µM | > 10 µM | O=C(Nc1ccc2c(c1)C=CS(=O)(=O)O2)c1ccccc1I |  |
| > 10 µM | 0.0056 µM | > 10 µM | CC(C)(C)C(=O)Nc1ccc2c(c1)C=CS(=O)(=O)O2 |  |
| > 10 µM | 0.0066 µM | > 10 µM | O=C(Nc1ccc2c(c1)C=CS(=O)(=O)O2)c1ccccc1 | viability at 100 µM (HT-29 [5]): 60%; viability at 100 µM (HT-29 [6]): 40%; viability at 100 µM (HT-29 [7]): 35%; viability at 100 µM (HT-29 [8]): 52%; Activity (HT-29 [9]): inactive; viability at 30 µM (HT-29 [10]): 43%; Activity (HT-29 [11]): Active |
| > 10 µM | 0.033 µM | > 10 µM | O=C(Nc1ccc2c(c1)C=CS(=O)(=O)O2)c1ccco1 |  |

| SMILES | Ki (Carbonic anhydrase 2) | Ki (Carbonic anhydrase 9) | Ki (Carbonic anhydrase 1) | other results |
| --- | --- | --- | --- | --- |
| O=C(Nc1ccc2c(c1)C=CS(=O)(=O)O2)c1ccccc1Br | > 10 µM | 0.0097 µM | > 10 µM | Activity (HT-29 [3]): Active; Activity (HT-29 [4]): Active |
| O=C(Nc1ccc2c(c1)C=CS(=O)(=O)O2)c1cccs1 | > 10 µM | 0.0295 µM | > 10 µM |  |
